Source: ChEMBL document CHEMBL3352386, “Development of chiral praziquantel analogues as potential drug candidates with activity to juvenile Schistosoma japonicum” (2014)

Columns and labels:
Schistosoma japonicum [1] = assay: Antischistosomal activity against adult Schistosoma japonicum assessed as vitality reduction at 50 uM after 72 hrs (reference value: 0%); assay type: functional
Schistosoma japonicum [2] = assay: Antischistosomal activity against adult Schistosoma japonicum assessed as vitality reduction at 100 uM after 72 hrs (reference value: 0%); assay type: functional
Schistosoma japonicum [3] = assay: Antischistosomal activity against juvenile Schistosoma japonicum assessed as worm survival at 50 uM after 24 hrs (reference value: 100%); assay type: functional
Outline: (§1)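 Nine juvenile S. japonicum worms recovered 17 days post-infection from female ICR Kunming mice, in duplicate dishes of bicarbonate-buffered DMEM with 20% newborn calf serum plus penicillin, streptomycin and amphotericin B. Compound diluted from DMSO stock. Held at 37 °C, 5% CO2, with daily stereomicroscope scoring. Survival% = surviving/total worms × 100.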

Schistosoma japonicum [4] = assay: Antischistosomal activity against juvenile Schistosoma japonicum assessed as vitality reduction at 50 uM after 24 hrs (reference value: 0%); assay type: functional
Schistosoma japonicum [5] = assay: Antischistosomal activity against juvenile Schistosoma japonicum assessed as worm survival at 50 uM after 48 hrs (reference value: 100%); assay type: functional; outline: as §1
Schistosoma japonicum [6] = assay: Antischistosomal activity against juvenile Schistosoma japonicum assessed as vitality reduction at 50 uM after 48 hrs (reference value: 0%); assay type: functional
Schistosoma japonicum [7] = assay: Antischistosomal activity against juvenile Schistosoma japonicum assessed as worm survival at 50 uM after 72 hrs (reference value: 100%); assay type: functional; outline: as §1
Schistosoma japonicum [8] = assay: Antischistosomal activity against juvenile Schistosoma japonicum assessed as vitality reduction at 50 uM after 72 hrs (reference value: 0%); assay type: functional
Schistosoma japonicum [9] = assay: Antischistosomal activity against adult Schistosoma japonicum assessed as vitality reduction at 50 uM after 24 hrs (reference value: 0%); assay type: functional
Schistosoma japonicum [10] = assay: Antischistosomal activity against adult Schistosoma japonicum assessed as worm survival at 100 uM after 24 hrs (reference value: 100%); assay type: functional
Outline: (§2)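 Five adult male S. japonicum worms recovered 6 weeks post-infection from female ICR Kunming mice, in duplicate dishes of bicarbonate-buffered DMEM with 20% newborn calf serum, penicillin, streptomycin and amphotericin B. Compound diluted from DMSO stock; DMSO control. Kept at 37 °C, 5% CO2, observed daily by stereomicroscope. Survival% = surviving/total worms × 100.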

Schistosoma japonicum [11] = assay: Antischistosomal activity against adult Schistosoma japonicum assessed as worm survival at 50 uM after 24 hrs (reference value: 100%); assay type: functional; outline: as §2
Schistosoma japonicum [12] = assay: Antischistosomal activity against adult Schistosoma japonicum assessed as vitality reduction at 100 uM after 24 hrs (reference value: 0%); assay type: functional
Schistosoma japonicum [13] = assay: Antischistosomal activity against adult Schistosoma japonicum assessed as worm survival at 50 uM after 48 hrs (reference value: 100%); assay type: functional; outline: as §2
Schistosoma japonicum [14] = assay: Antischistosomal activity against adult Schistosoma japonicum assessed as worm survival at 100 uM after 48 hrs (reference value: 100%); assay type: functional; outline: as §2
Schistosoma japonicum [15] = assay: Antischistosomal activity against adult Schistosoma japonicum assessed as vitality reduction at 50 uM after 48 hrs (reference value: 0%); assay type: functional
Schistosoma japonicum [16] = assay: Antischistosomal activity against adult Schistosoma japonicum assessed as vitality reduction at 100 uM after 48 hrs (reference value: 0%); assay type: functional
Schistosoma japonicum [17] = assay: Antischistosomal activity against adult Schistosoma japonicum assessed as worm survival at 50 uM after 72 hrs (reference value: 100%); assay type: functional; outline: as §2
Schistosoma japonicum [18] = assay: Antischistosomal activity against adult Schistosoma japonicum assessed as worm survival at 100 uM after 72 hrs (reference value: 100%); assay type: functional; outline: as §2
Schistosoma japonicum [19] = assay: Antischistosomal activity against juvenile Schistosoma japonicum infected in ICR Kunming mouse assessed as worm reduction at 200 mg/kg, po for 5 days beginning on day 14 after infection (reference value: 0%)
Schistosoma japonicum [20] = assay: Antischistosomal activity against adult Schistosoma japonicum assessed as worm survival at 80 uM after 72 hrs (reference value: 100%); assay type: functional; outline: as §2
Schistosoma japonicum [21] = assay: Antischistosomal activity against adult Schistosoma japonicum assessed as vitality reduction at 80 uM after 72 hrs (reference value: 0%); assay type: functional
Schistosoma japonicum [22] = assay: Antischistosomal activity against adult Schistosoma japonicum assessed as worm survival at 80 uM after 24 hrs (reference value: 100%); assay type: functional; outline: as §2
Schistosoma japonicum [23] = assay: Antischistosomal activity against adult Schistosoma japonicum assessed as vitality reduction at 80 uM after 24 hrs (reference value: 0%); assay type: functional
Schistosoma japonicum [24] = assay: Antischistosomal activity against adult Schistosoma japonicum assessed as worm survival at 80 uM after 48 hrs (reference value: 100%); assay type: functional; outline: as §2
Schistosoma japonicum [25] = assay: Antischistosomal activity against adult Schistosoma japonicum assessed as vitality reduction at 80 uM after 48 hrs (reference value: 0%); assay type: functional

Row | SMILES | inhibition at 50 µM (Schistosoma japonicum [1]) [%] | inhibition at 100 µM (Schistosoma japonicum [2]) [%] | survival at 50 µM (Schistosoma japonicum [3]) [%] | inhibition at 50 µM (Schistosoma japonicum [4]) [%] | survival at 50 µM (Schistosoma japonicum [5]) [%] | inhibition at 50 µM (Schistosoma japonicum [6]) [%] | survival at 50 µM (Schistosoma japonicum [7]) [%] | inhibition at 50 µM (Schistosoma japonicum [8]) [%] | inhibition at 50 µM (Schistosoma japonicum [9]) [%] | survival at 100 µM (Schistosoma japonicum [10]) [%] | survival at 50 µM (Schistosoma japonicum [11]) [%] | inhibition at 100 µM (Schistosoma japonicum [12]) [%] | survival at 50 µM (Schistosoma japonicum [13]) [%] | survival at 100 µM (Schistosoma japonicum [14]) [%] | inhibition at 50 µM (Schistosoma japonicum [15]) [%] | inhibition at 100 µM (Schistosoma japonicum [16]) [%] | survival at 50 µM (Schistosoma japonicum [17]) [%] | survival at 100 µM (Schistosoma japonicum [18]) [%] | inhibition in vivo at 200 mg/kg (Schistosoma japonicum [19]) [%] | survival at 80 µM (Schistosoma japonicum [20]) [%] | further results
1 | O=C1CCC(C(=O)N2CC(=O)N3CCc4ccccc4[C@@H]3C2)C1 (stereo not given in full) | 6.7 | 11.1 | 100 | 38.3 | 100 | 38.3 | 88.3 | 50.6 | 15.5 | 100 | 100 | 13.3 | 100 | 100 | 0 | 11.1 | 100 | 100 | 44.1 |  | 
2 | O=C1CCC(C(=O)N2CC(=O)N3CCc4ccccc4[C@H]3C2)C1 (stereo not given in full) | 0 | 15.3 | 100 | 45.7 | 100 | 45.7 | 85 | 53.1 | 4.5 | 100 | 100 | 16 | 100 | 100 | 0 | 15.5 | 100 | 100 | 24.6 |  | 
3 | O=C1CC(C(=O)N2CC(=O)N3CCc4ccccc4[C@@H]3C2)C1 | 15.3 | 22.7 | 100 | 32.1 | 100 | 37 | 100 | 38.3 | 17.8 | 100 | 100 | 24.5 | 100 | 100 | 15.5 | 22 | 100 | 100 | 41 |  | 
4 | O=C1CCC(C(=O)N2CC(=O)N3CCc4ccccc4C3C2)C1 (racemic) | 0 | 8.7 | 54.2 | 55.6 | 54.2 | 55.6 | 54.2 | 54.3 | 0 | 100 | 100 | 17.8 | 100 | 100 | 0 | 13.3 | 100 | 100 | 37.4 | 100 | inhibition at 80 µM (Schistosoma japonicum [21]): 0%; survival at 80 µM (Schistosoma japonicum [22]): 100%; inhibition at 80 µM (Schistosoma japonicum [23]): 23.3%; survival at 80 µM (Schistosoma japonicum [24]): 100%; inhibition at 80 µM (Schistosoma japonicum [25]): 13.3%
5 | O=C1CC(C(=O)N2CC(=O)N3CCc4ccccc4[C@H]3C2)C1 | 0 | 8.9 | 88.3 | 30.9 | 88.3 | 30.9 | 88.3 | 34.6 | 4.5 | 100 | 100 | 6.7 | 100 | 100 | 0 | 8.7 | 100 | 100 | 19 |  | 
6 | O=C1CCC(C(=O)N2CC(=O)N3CCc4ccccc4C3C2)CC1 (racemic) | 66.7 | 55.3 | 69.2 | 35.8 | 69.2 | 34.6 | 69.2 | 34.6 | 40 | 100 | 100 | 46.7 | 100 | 100 | 64.5 | 60 | 100 | 100 | 27.7 | 100 | inhibition at 80 µM (Schistosoma japonicum [21]): 66.7%; survival at 80 µM (Schistosoma japonicum [22]): 100%; inhibition at 80 µM (Schistosoma japonicum [23]): 48.9%; survival at 80 µM (Schistosoma japonicum [24]): 100%; inhibition at 80 µM (Schistosoma japonicum [25]): 64.5%
7 | O=C(C1CCCCC1)N1CC(=O)N2CCc3ccccc3C2C1 (stereo not given) [PRAZIQUANTEL] |  |  |  |  |  |  |  |  |  |  |  |  |  |  |  |  |  |  | 19.9 |  | 
8 | O=C1CC(C(=O)N2CC(=O)N3CCc4ccccc4C3C2)C1 (racemic) | 0 | 10 | 82.5 | 35.8 | 82.5 | 35.8 | 82.5 | 37 | 13.3 | 100 | 100 | 6.7 | 100 | 100 | 0 | 10 | 100 | 100 | 7.7 |  | 
9 | O=C1CCC(C(=O)N2CC(=O)N3CCc4ccccc4[C@@H]3C2)CC1 | 55.5 | 77.8 | 51.6 | 60.5 | 48.3 | 64.2 | 44.1 | 66.7 | 73.3 | 40 | 60 | 86.7 | 80 | 60 | 60 | 82.2 | 100 | 60 | 60 | 100 | inhibition at 80 µM (Schistosoma japonicum [21]): 60%; survival at 80 µM (Schistosoma japonicum [22]): 60%; inhibition at 80 µM (Schistosoma japonicum [23]): 82%; survival at 80 µM (Schistosoma japonicum [24]): 100%; inhibition at 80 µM (Schistosoma japonicum [25]): 69.3%
10 | O=C1CCC(C(=O)N2CC(=O)N3CCc4ccccc4[C@H]3C2)CC1 | 0 | 15.5 | 88.3 | 29.6 | 88.3 | 29.6 | 88.3 | 29.6 | 0 | 100 | 100 | 8.7 | 100 | 100 | 0 | 15.3 | 100 | 100 | 18 |  | 
